Bioassay records deposited in PubChem by several laboratories.
Most compounds without a hit are left out; they make up all but 2.2% or so of the library.
FLuc inhib CS – firefly luciferase enzyme inhibitors, primary screen, artefact control for luciferase-based inhibitor screens, biochemical, luminescence, ATPLite | Luciferin 4-monooxygenase (Photinus pyralis), P08659 | 10 min | inhibition, % at 10 µM | actives 1.5% (n = 200,000) | AID 1006, 2008;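 active = inhibition above about 50% when tested at 10 µM, limit read from the data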
Target sequence (P08659 whole entry, looked up): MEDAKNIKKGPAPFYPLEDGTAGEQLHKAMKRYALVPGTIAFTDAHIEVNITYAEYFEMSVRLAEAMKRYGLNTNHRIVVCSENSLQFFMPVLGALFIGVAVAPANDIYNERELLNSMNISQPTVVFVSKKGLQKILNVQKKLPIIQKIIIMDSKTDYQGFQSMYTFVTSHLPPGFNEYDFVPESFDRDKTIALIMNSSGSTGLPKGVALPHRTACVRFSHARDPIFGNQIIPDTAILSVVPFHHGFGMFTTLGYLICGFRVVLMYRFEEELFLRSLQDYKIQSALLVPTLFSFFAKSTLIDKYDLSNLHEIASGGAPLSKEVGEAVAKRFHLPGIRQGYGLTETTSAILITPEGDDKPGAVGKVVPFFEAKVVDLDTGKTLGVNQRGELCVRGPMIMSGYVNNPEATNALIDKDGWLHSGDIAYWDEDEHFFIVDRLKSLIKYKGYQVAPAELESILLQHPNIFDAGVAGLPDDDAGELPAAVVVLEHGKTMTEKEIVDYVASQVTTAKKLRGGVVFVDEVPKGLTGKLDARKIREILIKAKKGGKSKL
NF-kB neuron act – activators of NF-kB expression in neurons, primary screen, cell-based, HTS | actives 1.6% (n = 190,000) | fold change at 12.5 µM | human neuronal cells, NF-kB reporter expression; hits give high values | AID 1239, 2008; in the data active = fold change above about 3.3
TRAIL sens C8 – viability loss with TRAIL in NB7+C8 cells, primary screen, TRAIL sensitizer project, cell-based, ATPlite luminescence; inhibition (viability loss, TRAIL sensitization), % at 10 µM; actives 1% (n = 360,000); AID 624354, 2012;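 active = compounds causing at least 50% loss of cell viability in the single-dose screen, relative to plate controls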
FLuc act counter – FLuc activators, initial screening, artefact control for FLuc-dependent activation tests, biochemical, ATPlite luminescence; AID 1027, 2008; 200,000 tested, under 10 active; activation factor at 10 µM; ATPlite luciferase biochemical, 10 min; 0 = ATP-free wells, 1 = DMSO control;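 active = luciferase activation factor, scaled between plate controls, of at least 2 with compound at 10 µM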
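assay system = Luciferase/luciferin detection reagent, cell-free biochemical luciferase assay | also added = ATP substrate | times = 10 min post-reagent at room temperature | measured by = luminescence from luciferase reaction | measure = luciferase activation, seen as luminescence increase over controls | benchmarks = low control with PBS replacing ATP, high control enzyme plus ATP without compound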
PPC-1+TRAIL kill – compounds killing PPC-1 cancer cells with TRAIL present, primary screen, TRAIL potentiator project, ATPLite luminescence, uHTS. cell killing (% activity), % at 4 µM or 5 µM. actives 0.41% (n = 220,000). PPC-1 cells + TRAIL, ATPLite viability luminescence;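 active = cell killing above 50% in the first pass at 4 µM, then a duplicate retest at 5 µM averaging 50% or more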;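 also: plate controls were cells with TRAIL plus DMSO for no effect and medium-only wells lacking cells for full effect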
APP 5'UTR act – activators of APP 5'UTR luciferase reporter, primary screen, SH-SY5Y cells; SH-SY5Y APP 5'UTR luciferase reporter, luminescence; zero percent = DMSO vehicle wells; activation, % at 2 µM; actives 1% (n = 190,000); AID 1276, 2008;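 active = activation above a set limit, based on mean plus 3 SD of controls, cut at about 140% in these data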
Starred values were filed as active, the others as inactive; . = not tested or not shown.

SMILES	FLuc inhib CS	NF-kB neuron act	TRAIL sens C8	FLuc act counter	PPC-1+TRAIL kill	APP 5'UTR act
CC1(C)Oc2cc3oc(-c4cc(O)cc(O)c4)cc3cc2CC1O (stereo unspecified)	.	.	80*	.	.	.
CC(C)c1cc(C(=O)N/N=C/c2ccoc2)cs1	.	.	9	.	.	.
CC1CCC/C(=C\Nc2ccc(C(=O)O)cc2)C1=O (stereo unspecified)	6	3.8*	3	0.9	3	139*
O=C(NCC(=O)N1CCN(c2ncccn2)CC1)c1ccc(F)cc1	.	.	6	.	.	.
Cc1ccc(N/N=C/c2c(O)cc(C)oc2=O)cc1	68*	1.1	5	0.3	-10	11
O=C(N/N=C/c1ccco1)c1ccccn1	26	1.8	15	0.7	3	68
CCOc1ccc(N=Cc2c(O)c3ccccc3oc2=O)cc1	78*	1.5	-5	0.2	10	-3
CCN(CC(=O)NC(C)(C)C)C(=O)c1ccc2c(c1)S(=O)(=O)c1ccccc1C2=O	-4	1.1	-7	1	8	-15
Cc1ncoc1C(=O)Nc1ccc2c(c1)OCCO2	37	2	8	0.6	6	95
Nc1[nH]c(C(=O)c2ccccc2)c(-c2ccncc2)c1C(=O)NCc1ccc(Cl)cc1	.	.	-8	.	.	.
CCCCCOc1ccc(CN2CCOCC2)cc1Cl	22	1.9	18	0.8	14	144*
Cc1ccc(-c2nn(-c3ccccc3)cc2CSC(=N)N)cc1	-8	4.9*	23	1.1	13	16
COc1cccc(N2CCN(c3ncnc4c3[nH]c3ccccc34)CC2C)c1 (stereo unspecified)	-7	0.3	.	1.1	21	0
O=C(Nc1nncs1)c1cc2c(s1)CCC2	63*	1.1	30	0.4	22	40
Cc1cc(-c2ccccc2)nc(Nc2nc3c(C)cccc3c(=O)[nH]2)n1	.	.	71*	.	.	.
CCCCN=C1NN=C(c2ccc3c(c2)OCCO3)CS1	83*	2.9	63*	0.2	30	80
COc1ccc(NC(=O)C2=Cc3cccc(OC)c3OC2)cc1	55*	1.7	26	0.4	34	78
COc1ccc2nc(N3C(=O)CNC3=S)sc2c1	.	.	50*	.	35	.
CCOC(=O)C1(Cc2cccc(Cl)c2)CCCN(C(=O)C(C)(C)C)C1 (stereo unspecified)	.	.	3	.	.	.
COc1ccc(-c2nn(-c3ccccc3)cc2/C=N/N2C(=O)CSC2=S)cc1	-6	3.1	69*	1.1	-12	25
COc1cccc2c(N/N=C/c3ccccc3)cc(C)nc12	.	.	-9	.	.	.
O=C(NC1CCCCC1)C(c1cccnc1)N(C(=O)CCl)c1ccccc1Cl (stereo unspecified)	-10	0.99	15	1.1	0	-5
O=C(N/N=C/c1cccnc1)c1cccs1	.	.	0	.	9	.
Cc1ccc(C(=O)N/N=C\c2ccccc2[N+](=O)[O-])cn1	78*	2	52*	0.2	.	43
OCc1cn(-c2ccccc2)nc1-c1ccc(-c2nn(-c3ccccc3)cc2CO)cc1	-2	0.91	32	1	4	9
SMILES	FLuc inhib CS	NF-kB neuron act	TRAIL sens C8	FLuc act counter	PPC-1+TRAIL kill	APP 5'UTR act
Cc1ccc(C)c(NC(=O)Nc2ccc3c(c2)OCO3)c1	.	.	-8	.	.	.
Cc1cccc(Nc2nc(-c3cccs3)cs2)n1	26	11*	8	0.7	5	208*
COc1ccc(C=C2C(=O)c3ccccc3C2=O)cc1O	62*	1.5	-2	0.4	26	9
O=C(Nc1ccon1)c1sc2cc(F)ccc2c1Cl	21	2.4	6	0.8	7	34
c1ccc(-c2nn3c(C4CCCCC4)nnc3s2)nc1	-4	1.1	0	1	-7	-8
Clc1ccc2nc(-c3ccccc3)cn2c1	.	.	63*	.	.	.
Clc1ccc(-n2cnnn2)cc1	-4	0.9	-12	1	9	-8
COc1cccc(/C=C/C(=O)Oc2ccc(C(=O)c3ccc(F)cc3)cc2)c1	-3	1.2	-9	1	0	-12
CC(C)(C)NC(=O)c1cc(-c2ccc3c(c2)OCO3)nc2ccccc12	.	.	17	.	.	.
COc1ccc(/C=N/Nc2cc(C)nc3ccc(Br)cc23)cc1	.	.	49*	.	.	.
CCN(c1ccccc1)S(=O)(=O)c1ccc(OC)c(NC(=O)c2cc(F)c(F)c(F)c2F)c1	.	.	56*	.	.	.
CC(C)c1cc(CNC(=O)CCc2nnc(CCCc3ccccc3)o2)on1	-2	2.3	-6	1	.	27
Cc1cc(/C=N/NC(=O)c2cccc([N+](=O)[O-])c2)c(C)n1-c1ccccc1	66*	1.3	-1	0.3	25	-6
O=C1N/C(=C/c2ccc(N3CCOCC3)o2)C(=O)N1c1ccccc1	6	6.2*	10	0.9	18	-54
O=C(O)c1cccc(CN2C(=O)SC(Nc3cccc4ccccc34)C2=O)c1 (stereo unspecified)	58*	1	-1	0.4	6	38
Cc1ccnc(NC(=O)CNC(=O)c2ccc3c(c2)OCO3)c1	.	.	-2	.	.	.
CC(C)c1ccc(/C=C/C(=O)Nc2nncs2)cc1	59*	7*	74*	0.4	29	134
Cc1ccccc1OCCCC(=O)NCc1ccco1	-3	1.4	6	1	3	1
CC(=O)Nc1ccc(C(=O)N/N=C/c2cccnc2)cc1	-10	0.94	5	1.1	22	-4
N#CCc1c(C#N)c(N)nc(N2CCCC(O)C2)c1C#N (stereo unspecified)	-4	1.1	-5	1	14	-25
COc1ccc(C#Cc2cccc(-c3nc(C(=O)NCc4ccc(Oc5ccccc5)cc4)cc4c3[C@@H](CCO)N(S(=O)C(C)(C)C)C4)c2)cc1OC (stereo partly specified)	.	.	6	.	.	.
Cc1ccccc1Nc1nc(N)nc(CCl)n1	.	.	91*	.	14	.
COC(=O)N(C)c1nc2ccccc2s1	7	1.3	3	0.9	-3	17
CN1CCN(c2ccc(C(=O)c3ccc(Br)cc3)cc2[N+](=O)[O-])CC1	-5	0.93	21	1.1	22	-4
CCOC(=O)c1c(C)[nH]c(/C(C)=N/O)c1C	-1	1	39	1	14	-4
CN1CCc2c(sc(NC(=O)c3ccc([N+](=O)[O-])o3)c2C(N)=O)C1	.	.	60*	.	.	.
C[C@@H]1CN([C@@H](C)CO)C(=O)CCCn2nncc2CO[C@@H]1CN(C)S(=O)(=O)c1cn(C)cn1	.	.	8	.	.	.
CCc1ccc(Nc2ncc3c(n2)CC(C)CC3=O)cc1 (stereo unspecified)	5	3.5*	18	1	-2	173*
